# Assay results collected from several papers.
# Protocols differ between the studies behind these lines.
# Target: Serine/threonine-protein kinase pim-2 (PIM2, Homo sapiens, UniProt Q9P1W9)
Compound,test,setting,measurement,value
Cc1ccc(NC(=O)c2ccnc(C(F)(F)F)c2)cc1-c1cc(OCCO)nc(N2CCOCC2)c1,binding,1 µM,remaining binding,82%
C=CC(=O)N1CCC[C@@H](n2nc(-c3ccc(Oc4ccccc4)cc3)c3c(N)ncnc32)C1,"enzyme activity, inhibitor",1 µM,inhibition,3%
CN1CCN(C(=O)c2ccc(NC(=O)Nc3ccc(N(C)c4ccnc(Nc5ccc(CS(C)(=O)=O)cc5)n4)cc3)cc2)CC1,binding,1 µM,remaining binding,100%
C#Cc1cc(-c2cc(Nc3nc(N[C@@H](C)c4ccc(F)cn4)ncc3Cl)n[nH]2)ccc1C=O,"enzyme activity, inhibitor",0.2 µM,inhibition,2.74%
COc1ccc2oc(-c3ccc4nc(N)oc4c3)c/c(=N\c3ccccc3NC(=O)CCN)c2c1,binding,1 µM,remaining binding,103%
CC#CC(=O)N1CCC[C@H]1c1nc(-c2ccc(C(=O)Nc3ccccn3)cc2)c2c(N)nccn12,"enzyme activity, inhibitor",1 µM,inhibition,0%
N#Cc1ccc(NC(=O)Nc2ccccc2)cc1,"cell-free assay, competition with immobilised ligand",25 µM,remaining binding,100%
C1=C/COCc2cc(ccc2OCCN2CCCC2)Nc2nccc(n2)-c2cccc(c2)COC/1,binding,0.1 µM,remaining binding,100%
C#Cc1cnc(Nc2ccnc(CO)c2)nc1Nc1ccccc1S(C)(=O)=NC#N (stereo not shown),cell-free assay,1 µM,remaining signal,100%
CCCCC(=O)Nc1ccc(-c2ccc3ncn(CCC)c(=O)c3c2)cn1,"binding, competition with immobilised ligand",0.5 µM,remaining binding,100%
